Assay results published in ChEMBL document CHEMBL3860087, “New Broad-Spectrum Antibacterial Amphiphilic Aminoglycosides Active against Resistant Bacteria: From Neamine Derivatives to Smaller Neosamine Analogues” (J Med Chem, 2016).
≈ marks a conversion by molar mass, not a printed value.

Key:
[1] = test system: Pseudomonas aeruginosa; assay: Antibacterial activity against AAC6'-2A expressing Pseudomonas aeruginosa F03 by microdilution method; format: functional
Method in brief: (§1)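 Strains grown overnight at 37 °C on trypticase soy agar; MIC by broth microdilution from fresh culture in cation-adjusted Mueller–Hinton broth, starting inoculum 10^6 cells, following CLSI recommendations.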

[2] = Cytotoxicity against mouse J774 cells assessed as cell viability at 30 uM after 24 hrs by MTT assay relative to control; format: toxicity, cell-based; conditions: J774 cells, read-out: Activity
Method in brief: (§2)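 Murine J774 macrophages exposed 24 h to 10 or 30 μM compound, then 1 h with 0.2 mg/mL MTT; reaction stopped with DMSO, OD read at 570 nm as metabolic-activity viability. Number of independent experiments given per value.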

[3] = test system: Escherichia coli; assay: microbe, parasite or virus in culture; conditions: ATCC 25922
[4] = test system: Pseudomonas aeruginosa; assay: Antibacterial activity against triABC deficient Pseudomonas aeruginosa PA406 by microdilution method; format: functional; method in brief: as §1
[5] = test system: Pseudomonas aeruginosa; assay: Antibacterial activity against MexXY expressing Pseudomonas aeruginosa PA22 by microdilution method; format: functional; method in brief: as §1
[6] = test system: Escherichia coli; assay: Antibacterial activity against ANT2''-IA expressing Escherichia coli L8058.1 by microdilution method; format: functional; method in brief: as §1
[7] = test system: Escherichia coli; assay: Antibacterial activity against AAC6'-IB expressing Escherichia coli PAZ505H8101 by microdilution method; format: functional; method in brief: as §1
[8] = test system: Staphylococcus aureus; assay: Antibacterial activity against healthcare-acquired methicillin-resistant Staphylococcus aureus ATCC 33592 by microdilution method; format: functional
Method in brief: (§3)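 Broth microdilution per CLSI in cation-adjusted Mueller–Hinton broth. Strains were grown overnight at 37 °C on trypticase soy agar, and a fresh culture was used. Starting inoculum was 10^6 cells.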

[9] = test system: Pseudomonas aeruginosa; assay: Antibacterial activity against Pseudomonas aeruginosa ATCC 27853 by microdilution method; format: functional; method in brief: as §1
[10] = test system: Staphylococcus aureus; assay: Antibacterial activity against NorA expressing Staphylococcus aureus 1 by microdilution method
[11] = test system: Acinetobacter lwoffii; assay: Antibacterial activity against Acinetobacter lwoffii ATCC 17925 by microdilution method; format: functional; method in brief: as §1
[12] = Cytotoxicity against mouse J774 cells assessed as cell viability at 10 uM after 24 hrs by MTT assay relative to control; format: toxicity, cell-based; conditions: J774 cells, read-out: Activity; method in brief: as §2
[13] = test system: Acinetobacter lwoffii; assay: Antibacterial activity against APH3'-VIA expressing Acinetobacter lwoffii AI.88-483 by microdilution method; format: functional; method in brief: as §1
[14] = test system: Klebsiella pneumoniae; assay: Antibacterial activity against Klebsiella pneumoniae ATCC 700603 by microdilution method; format: functional; method in brief: as §1
[15] = test system: Staphylococcus aureus; assay: Antibacterial activity against Staphylococcus aureus ATCC 25923 by microdilution method; format: functional; method in brief: as §3

Molecule	MIC [1] [µg/mL]	viability at 24 h, 30 µM [2] [%]	MIC [3] [µg/mL]	MIC [4] [µg/mL]	MIC [5] [µg/mL]	MIC [6] [µg/mL]	MIC [7] [µg/mL]	MIC [8] [µg/mL]	MIC [9] [µg/mL]	MIC [10] [µg/mL]	MIC [11] [µg/mL]	viability at 24 h, 10 µM [12] [%]	MIC [13] [µg/mL]	MIC [14] [µg/mL]	MIC [15] [µg/mL]
CCCCCCCCCO[C@@H]1[C@@H](N)[C@@H](OC[C@H](O)CN=[N+]=[N-])O[C@H](CN)[C@H]1OCCCCCCCCC	> 128	5.9	32 (≈ 60.4 µM)	> 128	128 (≈ 242 µM)	> 128	> 128	2 (≈ 3.78 µM)	> 128	2 (≈ 3.78 µM)	4 (≈ 7.55 µM)	62.2	> 128	> 128	2 (≈ 3.78 µM)
C=CCO[C@H]1O[C@H](CN)[C@@H](OCCCCCCCCC)[C@H](OCCCCCCCCC)[C@H]1N	> 128	6.6	32 to 64 (≈ 68 to 136 µM)	> 128	> 128	> 128	> 128	4 (≈ 8.5 µM)	> 128	4 (≈ 8.5 µM)	4 to 8 (≈ 8.5 to 17 µM)	91.4	32 (≈ 68 µM)	128 (≈ 272 µM)	4 (≈ 8.5 µM)
C=CCO[C@H]1O[C@H](CN)[C@@H](OCc2ccc3ccccc3c2)[C@H](OCc2ccc3ccccc3c2)[C@H]1N	> 128	28.3	64 (≈ 128 µM)	32 (≈ 64.2 µM)	> 128	128 (≈ 257 µM)	64 (≈ 128 µM)	8 (≈ 16 µM)	> 128	8 (≈ 16 µM)	8 (≈ 16 µM)	86.9	64 (≈ 128 µM)	> 128	8 (≈ 16 µM)
CCCCCCCCCO[C@@H]1[C@@H](N)[C@@H](OCC(O)CNCCCO)O[C@H](CN)[C@H]1OCCCCCCCCC (mixture of isomers)	8	13.7	4 to 8	8	8	4	4	1 to 2	8	1 to 2	1	89.9	8	8 to 16	2
CCCCCCCCCO[C@@H]1[C@@H](N)[C@@H](OCC(O)CNCCO)O[C@H](CN)[C@H]1OCCCCCCCCC (mixture of isomers)	8	10.1	4 to 8	8	8	4 to 8	8	1 to 2	8	1 to 2	2	99.1	4 to 8	8	4
GENTAMICIN	> 128			< 0.25	4	64	1	1	1		< 0.25		2	4 to 8	0.25 to 0.5
NC[C@H]1O[C@H](O[C@H]2[C@H](O)[C@@H](O)[C@H](N)C[C@@H]2N)[C@H](N)[C@@H](O)[C@@H]1O [NEAMINE]	> 128	84.4	32 (≈ 99.3 µM)	64 (≈ 199 µM)	> 128	32 (≈ 99.3 µM)	> 128	> 128	> 128	8 (≈ 24.8 µM)	0.5 (≈ 1.55 µM)	94.8	> 128	32 (≈ 99.3 µM)	16 to 32 (≈ 49.6 to 99.3 µM)
NCC[C@H](O)C(=O)N[C@@H]1C[C@H](N)[C@@H](O[C@H]2O[C@H](CN)[C@@H](O)[C@H](O)[C@H]2O)[C@H](O)[C@H]1O[C@H]1O[C@H](CO)[C@@H](O)[C@H](N)[C@H]1O [AMIKACIN]	8 (≈ 13.7 µM)	92	4 (≈ 6.83 µM)	1 (≈ 1.71 µM)	8 (≈ 13.7 µM)	2 (≈ 3.42 µM)	64 (≈ 109 µM)	8 to 16 (≈ 13.7 to 27.3 µM)	2 to 4 (≈ 3.42 to 6.83 µM)	2 (≈ 3.42 µM)	< 0.25	81.2	128 (≈ 219 µM)	1 (≈ 1.71 µM)	4 (≈ 6.83 µM)
C=CCO[C@H]1O[C@H](CN)[C@@H](OCCCc2ccc3ccccc3c2)[C@H](OCCCc2ccc3ccccc3c2)[C@H]1N	> 128	7	32 to 64 (≈ 57.7 to 115 µM)	32 (≈ 57.7 µM)	> 128	64 (≈ 115 µM)	64 (≈ 115 µM)	4 to 8 (≈ 7.21 to 14.4 µM)	128 (≈ 231 µM)	4 (≈ 7.21 µM)	4 to 8 (≈ 7.21 to 14.4 µM)	105	64 (≈ 115 µM)	128 (≈ 231 µM)	4 to 8 (≈ 7.21 to 14.4 µM)
NC[C@H]1O[C@H](O[C@H]2[C@H](O)[C@@H](O)[C@H](N)C[C@@H]2N)[C@H](N)[C@@H](OCc2ccc3ccccc3c2)[C@@H]1OCc1ccc2ccccc2c1	128 (≈ 212 µM)		16 to 32 (≈ 26.5 to 53.1 µM)	2 to 4 (≈ 3.32 to 6.64 µM)	128 (≈ 212 µM)	16 to 32 (≈ 26.5 to 53.1 µM)	8 to 16 (≈ 13.3 to 26.5 µM)	4 to 8 (≈ 6.64 to 13.3 µM)	16 (≈ 26.5 µM)	2 to 4 (≈ 3.32 to 6.64 µM)	4 (≈ 6.64 µM)	79.1	> 128	> 128	2 to 4 (≈ 3.32 to 6.64 µM)
NC[C@@H]1O[C@H](O[C@H]2[C@@H](O)[C@H](O[C@@H]3[C@@H](O)[C@H](N)C[C@H](N)[C@H]3O[C@H]3O[C@H](CN)[C@@H](O)[C@H](O)[C@H]3N)O[C@@H]2CO)[C@H](N)[C@@H](O)[C@@H]1O [FRAMYCETIN]	128 (≈ 208 µM)	69.8	2 (≈ 3.25 µM)	2 (≈ 3.25 µM)	32 to 64 (≈ 52.1 to 104 µM)	1 (≈ 1.63 µM)	4 (≈ 6.51 µM)	> 128	64 (≈ 104 µM)	0.5 (≈ 0.813 µM)	< 0.25	87.3	64 to 128 (≈ 104 to 208 µM)	4 to 8 (≈ 6.51 to 13 µM)	1 to 2 (≈ 1.63 to 3.25 µM)
CCCCCCCCCO[C@@H]1[C@@H](N)[C@@H](OC[C@@H](O)CN)O[C@H](CN)[C@H]1OCCCCCCCCC	8 (≈ 15.9 µM)	7.2	4 (≈ 7.94 µM)	4 to 8 (≈ 7.94 to 15.9 µM)	8 (≈ 15.9 µM)	4 to 8 (≈ 7.94 to 15.9 µM)	4 (≈ 7.94 µM)	2 (≈ 3.97 µM)	4 to 8 (≈ 7.94 to 15.9 µM)	1 (≈ 1.99 µM)	2 (≈ 3.97 µM)	85.1	4 (≈ 7.94 µM)	8 (≈ 15.9 µM)	2 (≈ 3.97 µM)
NC[C@H]1O[C@H](O[C@H]2[C@H](O)[C@@H](O[C@H]3O[C@H](CO)[C@@H](O)[C@H](N)[C@H]3O)[C@H](N)C[C@@H]2N)[C@H](N)C[C@@H]1O [TOBRAMYCIN]	128 (≈ 274 µM)	83.2	1 (≈ 2.14 µM)	< 0.25	0.5 (≈ 1.07 µM)	64 (≈ 137 µM)	32 (≈ 68.4 µM)	64 (≈ 137 µM)	< 0.25	0.5 (≈ 1.07 µM)	< 0.25	99.7	0.5 to 1 (≈ 1.07 to 2.14 µM)	4 to 8 (≈ 8.56 to 17.1 µM)	0.25 (≈ 0.535 µM)
C=CCO[C@H]1O[C@H](CN)[C@@H](O)[C@H](O)[C@H]1N	> 128	82.1	> 128	> 128	> 128	> 128	> 128	> 128	> 128	> 128	> 128	82.2	> 128	> 128	> 128
CCCCCCCCCO[C@@H]1[C@@H](N)[C@@H](OCC(O)CO)O[C@H](CN)[C@H]1OCCCCCCCCC (mixture of isomers)	64	8.8	8	64	64	8	16	2	64	2	1	89.7	8	64	2
CCCCCCCCCO[C@@H]1[C@@H](N)[C@@H](OCC(O)CNCCN)O[C@H](CN)[C@H]1OCCCCCCCCC (mixture of isomers)	4 to 8	53	8	8	4 to 8	4 to 8	4 to 8	2	8	2	2	87.5	16 to 32	8 to 16	2
CCCCCCCCCO[C@@H]1[C@@H](N)[C@@H](OC[C@H](O)CN)O[C@H](CN)[C@H]1OCCCCCCCCC	8 (≈ 15.9 µM)	14.4	4 (≈ 7.94 µM)	8 (≈ 15.9 µM)	8 (≈ 15.9 µM)	4 (≈ 7.94 µM)	4 (≈ 7.94 µM)	2 (≈ 3.97 µM)	8 (≈ 15.9 µM)	2 (≈ 3.97 µM)	2 (≈ 3.97 µM)	88	8 (≈ 15.9 µM)	8 to 16 (≈ 15.9 to 31.8 µM)	2 (≈ 3.97 µM)
